Assay results as given in paper PMC12502093 (RSC Advances, 2025).
Values after ≈ are worked out from the molar mass of the structure shown.

Columns and labels:
MCF7 cells = assay: Neutral red uptake cytotoxicity assay, MCF7; assay type: cell-based, human
In short: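 Neutral red uptake. Log-phase cells were grown in DMEM with 10% FBS at 37 °C, 5% CO2, at 10^4 cells/well. They were exposed 48 h to 12.5, 25, 50 and 100 μM test compound (DMSO final <0.2%), then given neutral red medium for 2 h and washed with DPBS. Dye was extracted with 1% acetic acid/50% ethanol and read at 450/630 nm. IC50 came from log concentration versus intensity, three runs averaged. SI = MDCK IC50 / MCF7 IC50.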

IL6 = assay: qRT-PCR gene expression in MCF7 cells: IL6; assay type: cell-based, human; conditions: compound at IC50, 48 h, relative to β-Actin, vs control
In short: (§1)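 MCF7 cells (3 × 10^4 per well) were treated 48 h with test compound. Total RNA was column-extracted and reverse-transcribed to first-strand cDNA. SYBR Green qPCR ran 95 °C 10 min, then 40 cycles of 95 °C 15 s, 60 °C 30 s, 72 °C 30 s. Expression was normalised to β-Actin by 2−ΔΔCT relative to untreated control. Data are mean ± SEM; Student's t-test, P < 0.05.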

STAT3 [1] = assay: qRT-PCR gene expression in MCF7 cells: STAT3; assay type: cell-based, human; conditions: compound at IC50, 48 h, relative to β-Actin, vs control
In short: as §1

BAX = assay: qRT-PCR gene expression in MCF7 cells: BAX; assay type: cell-based, human; conditions: compound at IC50, 48 h, relative to β-Actin, vs control
In short: as §1

Cyclin D1 = assay: qRT-PCR gene expression in MCF7 cells: Cyclin D1; assay type: cell-based, human; conditions: compound at IC50, 48 h, relative to β-Actin, vs control
In short: as §1

c-MYC = assay: qRT-PCR gene expression in MCF7 cells: c-MYC; assay type: cell-based, human; conditions: compound at IC50, 48 h, relative to β-Actin, vs control
In short: as §1

S. aureus ATCC 25923 = assay: Agar well diffusion test; assay type: cell-based; conditions: AWDT
In short: (§2)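 Agar well diffusion. Test compounds were placed in wells on agar inoculated with the reference strain or isolate. After incubation, inhibition zone diameters were measured in mm with a caliper. Runs were in triplicate and the zone averaged. Scale: 0 = no inhibition; 0–6 mm (−); 7–11 mm (+); 12–14 mm (++); 15–17 mm (+++).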

E. coli O157 ATCC 700728 = assay: Agar well diffusion test; assay type: cell-based; conditions: AWDT
In short: as §2

C. albicans ATCC 10231 [2] = assay: Agar well diffusion test; assay type: cell-based; conditions: AWDT
A. flavus isolate = assay: Agar well diffusion test; assay type: cell-based; conditions: AWDT
In short: as §2

C. albicans ATCC 10231 [3] = assay: Minimum inhibitory concentration, C. albicans; assay type: cell-based; conditions: Candida albicans, ATCC10231, read-out: MIC (mg mL^−1)
In short: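 MIC was determined by a previously reported method for compounds selected from the well-diffusion screen and is expressed in mg mL−1. […] For C. albicans, 100 μL of negative cells went onto potato dextrose agar at 25 °C/72 h.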

STAT3 [4] = target: STAT3 (Homo sapiens, UniProt P40763); assay: STAT3 tyrosine phosphorylation inhibition; assay type: biochemical
S. aureus DNA gyrase [5] = target: T1, S. aureus DNA gyrase (Staphylococcus aureus, UniProt P0A0K8); assay: S. aureus DNA gyrase supercoiling assay; assay type: biochemical
S. aureus DNA gyrase [6] = target: T1, S. aureus DNA gyrase; assay: S. aureus DNA gyrase ATPase assay; assay type: biochemical
[7] = target: T2, S. aureus topoisomerase IV (Staphylococcus aureus, UniProt P0C1S7); assay: S. aureus topoisomerase IV decatenation assay; assay type: biochemical
[8] = target: T2, S. aureus topoisomerase IV; assay: S. aureus topoisomerase IV ATPase assay; assay type: biochemical

T2 sequence (P0C1S7 whole entry): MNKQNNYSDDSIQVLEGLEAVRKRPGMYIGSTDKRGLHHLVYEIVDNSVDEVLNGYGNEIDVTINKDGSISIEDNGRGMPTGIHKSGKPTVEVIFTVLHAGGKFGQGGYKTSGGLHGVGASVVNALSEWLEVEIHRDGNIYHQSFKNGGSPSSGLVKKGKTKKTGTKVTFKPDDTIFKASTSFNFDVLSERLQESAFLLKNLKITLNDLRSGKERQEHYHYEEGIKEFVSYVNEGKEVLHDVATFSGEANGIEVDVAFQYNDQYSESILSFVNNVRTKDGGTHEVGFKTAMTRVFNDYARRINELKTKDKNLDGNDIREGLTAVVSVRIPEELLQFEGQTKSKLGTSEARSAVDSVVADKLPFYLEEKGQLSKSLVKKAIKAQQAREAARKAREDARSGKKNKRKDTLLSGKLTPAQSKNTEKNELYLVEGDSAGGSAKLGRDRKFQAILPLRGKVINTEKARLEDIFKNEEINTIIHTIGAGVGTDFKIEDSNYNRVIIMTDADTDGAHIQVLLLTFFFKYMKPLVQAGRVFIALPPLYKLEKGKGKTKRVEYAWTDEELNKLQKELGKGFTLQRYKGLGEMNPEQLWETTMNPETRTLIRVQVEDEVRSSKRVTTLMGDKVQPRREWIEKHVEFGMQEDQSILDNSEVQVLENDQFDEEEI
T2 sequence (P0C1U9 whole entry partner): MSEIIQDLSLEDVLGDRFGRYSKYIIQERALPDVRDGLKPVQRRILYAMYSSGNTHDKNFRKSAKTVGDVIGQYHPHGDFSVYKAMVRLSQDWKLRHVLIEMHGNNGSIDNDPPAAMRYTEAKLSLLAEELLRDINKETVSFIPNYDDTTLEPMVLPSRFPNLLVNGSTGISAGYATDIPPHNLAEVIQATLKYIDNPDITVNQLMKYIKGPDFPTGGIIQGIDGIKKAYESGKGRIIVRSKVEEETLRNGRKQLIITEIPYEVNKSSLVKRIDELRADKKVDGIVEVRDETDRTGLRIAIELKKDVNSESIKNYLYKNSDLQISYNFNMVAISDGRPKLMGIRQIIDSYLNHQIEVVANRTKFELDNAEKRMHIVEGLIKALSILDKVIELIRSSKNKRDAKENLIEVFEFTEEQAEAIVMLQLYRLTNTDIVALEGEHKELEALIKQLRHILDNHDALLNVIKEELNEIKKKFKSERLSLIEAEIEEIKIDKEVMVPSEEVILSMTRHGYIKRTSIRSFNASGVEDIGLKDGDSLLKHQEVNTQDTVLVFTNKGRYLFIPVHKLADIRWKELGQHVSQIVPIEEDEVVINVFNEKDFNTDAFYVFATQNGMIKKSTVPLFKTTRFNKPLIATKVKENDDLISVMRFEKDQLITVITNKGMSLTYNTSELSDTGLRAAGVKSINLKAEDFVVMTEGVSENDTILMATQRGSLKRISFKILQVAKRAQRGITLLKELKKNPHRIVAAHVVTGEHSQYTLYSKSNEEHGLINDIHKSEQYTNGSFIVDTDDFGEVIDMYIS
STAT3 (Homo sapiens, UniProt P40763), sequence (P40763 whole entry): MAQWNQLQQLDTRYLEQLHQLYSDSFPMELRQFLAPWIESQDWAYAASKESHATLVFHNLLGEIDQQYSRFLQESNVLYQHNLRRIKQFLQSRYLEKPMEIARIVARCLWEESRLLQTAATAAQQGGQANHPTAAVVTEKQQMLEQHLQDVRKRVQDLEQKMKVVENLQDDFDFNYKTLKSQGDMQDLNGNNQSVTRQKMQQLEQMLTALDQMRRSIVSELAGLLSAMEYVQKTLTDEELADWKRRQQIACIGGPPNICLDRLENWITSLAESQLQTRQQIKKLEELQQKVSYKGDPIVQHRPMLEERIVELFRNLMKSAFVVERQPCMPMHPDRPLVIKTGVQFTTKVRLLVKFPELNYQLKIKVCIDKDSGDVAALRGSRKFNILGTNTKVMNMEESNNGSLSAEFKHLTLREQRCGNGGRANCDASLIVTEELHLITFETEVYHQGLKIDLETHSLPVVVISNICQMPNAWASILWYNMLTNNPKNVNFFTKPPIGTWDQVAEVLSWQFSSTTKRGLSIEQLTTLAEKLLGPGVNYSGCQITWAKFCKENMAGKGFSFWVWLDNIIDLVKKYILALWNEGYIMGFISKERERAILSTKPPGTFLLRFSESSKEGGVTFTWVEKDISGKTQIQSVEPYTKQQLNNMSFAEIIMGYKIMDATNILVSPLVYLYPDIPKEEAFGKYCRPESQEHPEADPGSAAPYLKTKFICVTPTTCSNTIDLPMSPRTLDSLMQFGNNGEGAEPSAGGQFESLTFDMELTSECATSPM
T1 sequence (P0A0K8 whole entry): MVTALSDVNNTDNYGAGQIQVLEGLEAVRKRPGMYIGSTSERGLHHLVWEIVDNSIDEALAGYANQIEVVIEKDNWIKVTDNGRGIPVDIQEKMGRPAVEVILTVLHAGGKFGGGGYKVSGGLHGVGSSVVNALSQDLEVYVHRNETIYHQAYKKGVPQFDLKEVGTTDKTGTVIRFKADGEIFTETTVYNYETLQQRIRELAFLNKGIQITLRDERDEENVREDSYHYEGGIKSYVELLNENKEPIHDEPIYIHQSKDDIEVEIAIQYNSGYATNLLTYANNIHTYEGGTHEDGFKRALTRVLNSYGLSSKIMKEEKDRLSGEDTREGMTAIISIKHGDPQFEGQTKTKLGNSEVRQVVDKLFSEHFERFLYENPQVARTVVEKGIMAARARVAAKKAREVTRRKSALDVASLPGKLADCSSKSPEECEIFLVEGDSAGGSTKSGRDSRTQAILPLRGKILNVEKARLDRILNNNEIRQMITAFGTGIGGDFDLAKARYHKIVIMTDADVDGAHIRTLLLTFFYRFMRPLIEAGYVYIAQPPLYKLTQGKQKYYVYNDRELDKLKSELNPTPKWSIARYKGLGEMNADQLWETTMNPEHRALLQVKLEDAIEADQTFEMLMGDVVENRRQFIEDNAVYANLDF
T1 sequence (P20831 whole entry partner): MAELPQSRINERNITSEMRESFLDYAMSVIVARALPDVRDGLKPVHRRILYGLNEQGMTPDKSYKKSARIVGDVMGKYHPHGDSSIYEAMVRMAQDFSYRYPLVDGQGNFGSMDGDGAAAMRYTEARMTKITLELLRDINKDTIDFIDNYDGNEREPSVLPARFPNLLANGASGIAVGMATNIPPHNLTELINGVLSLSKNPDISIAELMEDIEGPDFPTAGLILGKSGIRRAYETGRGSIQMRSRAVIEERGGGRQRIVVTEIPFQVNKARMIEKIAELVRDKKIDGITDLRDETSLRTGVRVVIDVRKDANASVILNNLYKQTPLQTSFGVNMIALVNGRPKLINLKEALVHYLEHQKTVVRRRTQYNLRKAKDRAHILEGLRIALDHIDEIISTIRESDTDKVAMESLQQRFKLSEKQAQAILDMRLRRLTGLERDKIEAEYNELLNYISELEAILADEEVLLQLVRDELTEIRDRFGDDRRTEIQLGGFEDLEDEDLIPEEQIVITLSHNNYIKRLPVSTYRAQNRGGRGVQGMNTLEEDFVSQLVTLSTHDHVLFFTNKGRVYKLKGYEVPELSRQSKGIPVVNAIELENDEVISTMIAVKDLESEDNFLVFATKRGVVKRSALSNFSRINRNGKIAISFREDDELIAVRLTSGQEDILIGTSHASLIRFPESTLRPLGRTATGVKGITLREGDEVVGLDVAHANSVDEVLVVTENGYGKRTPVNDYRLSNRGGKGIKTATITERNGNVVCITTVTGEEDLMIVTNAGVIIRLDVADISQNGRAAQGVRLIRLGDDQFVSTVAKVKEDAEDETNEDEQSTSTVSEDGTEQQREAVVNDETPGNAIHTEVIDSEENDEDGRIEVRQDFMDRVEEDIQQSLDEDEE

CC(=O)c1ccc2cc(S(=O)(=O)Nc3ccc(Br)cc3)ccc2c1 [Compound 5e, 6-Acetyl-N-(4-bromophenyl)naphthalene-2-sulfonamide]
IC50 (MCF7 cells; Homo sapiens, MCF7, 48 h, read-out: IC50 (μM) MCF7): 43.1 µM | (SI) MCF7, selectivity index (MCF7 cells; SI = IC50 MDCK cell/IC50 MCF7 cell): 2.22 | IL6 gene expression level (IL6): significant reduction | STAT3 gene expression level (STAT3 [1]): significant reduction | BAX gene expression level (BAX): significantly increased | Cyclin D1 gene expression level (Cyclin D1): significant reduction | c-MYC gene expression level (c-MYC): significant reduction | Zone of inhibition, inhibition scale (S. aureus ATCC 25923; S. aureus ATCC 25923): +++ (15–17 mm (+++)) | Zone of inhibition (S. aureus ATCC 25923; S. aureus ATCC 25923, average of triplicate): 16 mm | Zone of inhibition, inhibition scale (E. coli O157 ATCC 700728; E. coli O157 ATCC 700728): ++ (12–14 mm (++)) | Zone of inhibition (E. coli O157 ATCC 700728; E. coli O157 ATCC 700728, average of triplicate): 12 mm | Zone of inhibition, inhibition scale (C. albicans ATCC 10231 [2]; C. albicans ATCC 10231): +++ (15–17 mm (+++)) | Zone of inhibition (C. albicans ATCC 10231 [2]; C. albicans ATCC 10231, average of triplicate): 15 mm | Zone of inhibition, inhibition scale (A. flavus isolate): + (7–11 mm (+)) | Zone of inhibition (A. flavus isolate; average of triplicate): 11 mm | MIC (C. albicans ATCC 10231 [3]): 20 mg/mL (≈ 49.5 mM) | IC50 (STAT3 [4]; STAT3 phosphorylation IC50 (μM) (mean ± SD), ELISA, eight dilutions 100-0.03 μM): 3.01 ± 0.06 µM | Potency as STAT3 inhibitor relative to lead compound I (STAT3 [4]; higher potency than compound I): approximately 2 fold | IC50 (S. aureus DNA gyrase [5]): 21.8 µM | IC50 (S. aureus DNA gyrase [6]): 3.04 µM | IC50 [7]: 18.9 µM | IC50 [8]: 5.96 µM | Activity relative to ciprofloxacin, topoisomerase IV ATPase assay ([8]; S. aureus, less than ciprofloxacin): more than 3 fold
